Measured values gathered from unrelated publications.
Compare with care: the assays were run in different laboratories.
PDE3A: cGMP-inhibited 3',5'-cyclic phosphodiesterase 3A (PDE3A, Homo sapiens, UniProt Q14432)
OPRL1: Nociceptin receptor (OPRL1, Homo sapiens, UniProt P41146)

Compound | target | test | setting | inhibition [%]
C#Cc1n[nH]c2c(-c3cn([C@@H](C)c4ccccc4)c(=O)[nH]c3=O)cc(F)cc12 | Leucine-rich repeat serine/threonine-protein kinase 2 (LRRK2, Homo sapiens, UniProt Q5S007) | enzyme activity, inhibitor | 0.1 µM | 3.8
C[C@H](C(=O)N[C@H]1COc2ccccc2[C@@H]1S(C)(=O)=O)c1ccc(F)cc1 | PDE3A | cell-free assay, inhibitor | 10 µM | -9
COc1cc(Nc2ncc(F)c(Nc3ccc4c(n3)NC(=O)C(C)(C)O4)n2)cc(OC)c1OC | Eukaryotic translation initiation factor 2-alpha kinase 1 (EIF2AK1, Homo sapiens, UniProt Q9BQI3) | binding, competition with immobilised ligand | 10 µM | 38
CCN(CC)CCCC[C@H](NC(=O)[C@H](CC(C)C)NC(=O)[C@H](C)NC(=O)[C@H](Cc1ccccc1)NC(=O)c1ccc(C(C)(C)C)cc1)C(=O)N[C@@H](CO)C(=O)OC | OPRL1 | ligand displacement, radioligand | 10 µM | 23
CN(CCN1CCC(OC(=O)Nc2ccccc2-c2ccccc2)CC1)C(=O)c1ccc(CN2CCC(C(N)=O)CC2)cc1 | OPRL1 | ligand displacement, radioligand | 1 µM | 0
C#Cc1n[nH]c2c(-c3cn([C@@H](C)c4ccccn4)c(=O)[nH]c3=O)cc(F)cc12 | Mitogen-activated protein kinase 14 (MAPK14, Homo sapiens, UniProt Q16539) | enzyme activity, inhibitor | 0.1 µM | 4
O=C(Nc1cccnn1)N1CCN([C@@H]2CCOc3cc(C(F)(F)F)ccc32)CC1 | PDE3A | cell-free assay | 20 µM | 4
Cn1cc(-c2cccc(N3CCc4c(sc5c4CC(C)(C)C5)C3=O)c2CO)cc(Nc2ccncn2)c1=O | Phosphatidylinositol 3-kinase catalytic subunit type 3 (PIK3C3, Homo sapiens, UniProt Q8NEB9) | enzyme activity, inhibitor | 1 µM | 0
c1ccc(C(NCCNC(c2ccccc2)c2ccccc2)c2ccccc2)cc1 | Apelin receptor (APLNR, Homo sapiens, UniProt P35414) | cell-free assay | 10 µM | 46
Cn1cc(-c2cc(F)cc(N3CCn4c(cc5c4CCCC5)C3=O)c2CO)cc(Nc2ccc(N3CCN(C4COC4)CC3)cn2)c1=O | Serine/threonine-protein kinase TAO2 (TAOK2, Homo sapiens, UniProt Q9UL54) | enzyme activity, inhibitor | 0.1 µM | 7
CCOC(=O)c1ccc(OC(=O)CCCCCNC(=N)N)cc1 | Ataxin-3 (ATXN3, Homo sapiens, UniProt P54252) | enzyme activity, inhibitor | 10 µM | 3
